Reference: ChEMBL document CHEMBL5380775, “Visible-Light-Controlled Histone Deacetylase Inhibitors for Targeted Cancer Therapy” (J Med Chem, 2023)
The source made the active and inactive calls. The calls are words filed in the database; no cut-off is given here.

Columns and labels:
[1] = tested on: HeLa; assay: Anticancer activity against human HeLa cells assessed as inhibition of cell growth incubated for 48 hrs in presence of illumination with 380 nm light by MTS assay; type: functional, cell-based
Method in brief: (§1)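 HeLa cells in DMEM with 10% FBS, seeded at 5 × 10³ cells/well 24 h before treatment. Dark stocks heated to 60 or 80 °C. Light stocks preilluminated 3 min at 380 nm (11 mW/cm²). Stocks diluted in DMEM to 20× final, final DMSO 0.5%. Exposure 24 or 48 h. MTS read 2 h at 37 °C, absorbance 490 nm; % of nontreated cells.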

[2] = tested on: HeLa; assay: Anticancer activity against human HeLa cells assessed as inhibition of cell growth incubated for 48 hrs in dark by MTS assay; type: functional, cell-based; method in brief: as §1
[3] = Stability of compound in DMSO assessed as half life at 25 to 50 uM in presence of illumination with 380 to 550 nm light; type: physicochemical; settings: dose 25-50 µM
Method in brief: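 Solutions of 25–50 μM in DMSO illuminated 2 min at the cis-forming wavelength. Absorbance then followed at fixed intervals in the dark at room temperature, at the wavelength of largest isomer difference. Half-life from an exponential-decay fit.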

[4] = target: T1, Histone deacetylase 1 (Homo sapiens, UniProt Q13547); assay: Inhibition of human recombinant HDAC1 using Boc-Lys(Ac)-AMC as substrate incubated for 1 hrs in presence of illumination with 380 nm light by fluorescence based assay
[5] = target: T1, Histone deacetylase 1; assay: Inhibition of human recombinant HDAC1 using Boc-Lys(Ac)-AMC as substrate at 0.003 to 10 uM incubated for 1 hrs in dark by fluorescence based assay; settings: dose 0.003-10 µM
Method in brief: (§2)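 Recombinant human HDAC1 at 8 ng/well with Boc-Lys(Ac)-AMC 15 μM in Tris buffer pH 8 with 0.1 mg/mL BSA. Compound 10 μM to 3 nM, 1 h at room temperature. Dark: stocks heated to 60 or 80 °C. Light: stocks preilluminated 3 min, then continuous 550 nm at 6 mW/cm². […] Fluorescence ex 380/em 460 nm, blank-subtracted.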

[6] = target: T1, Histone deacetylase 1; assay: Inhibition of human recombinant HDAC1 using Boc-Lys(Ac)-AMC as substrate incubated for 1 hrs in presence of illumination with 550 nm light by fluorescence based assay
[7] = target: T1, Histone deacetylase 1; assay: Inhibition of human recombinant HDAC1 using Boc-Lys(Ac)-AMC as substrate incubated for 1 hrs in dark by fluorescence based assay
[8] = target: T1, Histone deacetylase 1; assay: Inhibition of human recombinant HDAC1 using Boc-Lys(Ac)-AMC as substrate at 0.003 to 10 uM incubated for 1 hrs in presence of illumination with 550 nm light by fluorescence based assay; settings: dose 0.003-10 µM; method in brief: as §2
[9] = tested on: HT-29; assay: Cytotoxicity against human HT-29 cells assessed as reduction in cell viability at 50 uM incubated for 48 hrs in dark condition by MTS assay; type: functional, cell-based
Method in brief: (§3)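 HT29 and MCF7 cells in DMEM with 10% FBS, seeded at 1 × 10⁴ cells/well; compound added 24 h later. Dark stocks heated to 60 or 80 °C; light stocks preilluminated 3 min at 380 or 550 nm. Tested at 50 μM, final DMSO 0.5%, for 48 h. MTS read 2 h at 37 °C, absorbance 490 nm; viability as % of nontreated cells.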

[10] = tested on: HT-29; assay: Cytotoxicity against human HT-29 cells assessed as reduction in cell viability at 50 uM incubated for 48 hrs in presence of illumination with 380 nm light by MTS assay; type: functional, cell-based; method in brief: as §3
[11] = tested on: HT-29; assay: Cytotoxicity against human HT-29 cells assessed as reduction in cell viability at 50 uM incubated for 48 hrs in presence of illumination with 550 nm light by MTS assay; type: functional, cell-based; method in brief: as §3
[12] = tested on: KG-1; assay: Cytotoxicity against human KG-1 cells assessed as reduction in cell viability at 50 uM incubated for 48 hrs in presence of illumination with 550 nm light by celltiter glo assay; type: functional, cell-based
Method in brief: (§4)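 KG1 suspension cells grown in IMDM with 20% FBS, 1 × 10⁴ cells/well. Dark stocks heated to 60 or 80 °C; light stocks preilluminated 3 min at 380 or 550 nm. Exposure 50 μM for 48 h. CellTiter-Glo added, 10 min at room temperature, luminescence read; % of nontreated cells.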

[13] = tested on: MCF7; assay: Cytotoxicity against human MCF7 cells assessed as reduction in cell viability at 50 uM incubated for 48 hrs in dark condition by MTS assay; type: functional, cell-based; method in brief: as §3
[14] = tested on: MCF7; assay: Cytotoxicity against human MCF7 cells assessed as reduction in cell viability at 50 uM incubated for 48 hrs in presence of illumination with 380 nm light by MTS assay; type: functional, cell-based; method in brief: as §3
[15] = tested on: MCF7; assay: Cytotoxicity against human MCF7 cells assessed as reduction in cell viability at 50 uM incubated for 48 hrs in presence of illumination with 550 nm light by MTS assay; type: functional, cell-based; method in brief: as §3
[16] = tested on: KG-1; assay: Cytotoxicity against human KG-1 cells assessed as reduction in cell viability at 50 uM incubated for 48 hrs in dark condition by celltiter glo assay; type: functional, cell-based; method in brief: as §4
[17] = tested on: HeLa; assay: Anticancer activity against human HeLa cells assessed as reduction in cell viability upto 100 uM incubated for 48 hrs in dark by MTS assay; type: functional, cell-based; method in brief: as §1
[18] = tested on: HeLa; assay: Anticancer activity against human HeLa cells assessed as inhibition of cell growth incubated for 24 hrs in dark condition by MTS assay; type: functional, cell-based; method in brief: as §1
[19] = target: Histone deacetylase (Homo sapiens) (UniProt Q13547+O15379+Q9UBN7+Q92769+Q9UQL6+Q8WUI4+Q9BY41+Q96DB2+P56524+Q9UKV0+Q969S8); assay: Inhibition of HDAC in human HeLa cells at 50 uM incubated for 3 hrs by fluorescence based analysis; type: cell-based
Method in brief: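 Live-cell HDAC assay: HeLa in DMEM/10% FBS, 15 × 10³ cells/well, seeded 24 h before. Compound added at 50 μM final, either heat-relaxed to trans (60 or 80 °C, dark) or LED-illuminated 3 min. Boc-Lys(Ac)-AMC substrate at 100 μM final, 3 h at 37 °C. […] Fluorescence ex 380/em 460 nm. Activity as % of untreated cells after no-substrate blank subtraction.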

[20] = tested on: KG-1; assay: Cytotoxicity against human KG-1 cells assessed as reduction in cell viability at 50 uM incubated for 48 hrs in presence of illumination with 380 nm light by celltiter glo assay; type: functional, cell-based; method in brief: as §4
[21] = Stability of the compound assessed as half life in DMEM by HPLC analysis; type: physicochemical
Method in brief: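 10 mM DMSO stock illuminated 2 min (LED array plate at maximum power, e.g. 380 nm at 11 mW/cm²), then diluted to 10 μM in DMEM with 0.1% DMSO. Kept at 37 °C in an incubator in the dark; samples taken at fixed intervals and analysed by HPLC. Cis thermal half-life obtained by fitting the decay to an exponential function.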

[22] = target: T1, Histone deacetylase 1; assay: Inhibition of human recombinant HDAC1 using Boc-Lys(Ac)-AMC as substrate incubated for 1 hrs in presence of illumination with 420 nm light by fluorescence based assay
[23] = Stability of the compound assessed as half life in buffer; type: physicochemical
[24] = in the assay text read “380 nm light” for “550 nm light”

T1 sequence (Q13547 whole entry): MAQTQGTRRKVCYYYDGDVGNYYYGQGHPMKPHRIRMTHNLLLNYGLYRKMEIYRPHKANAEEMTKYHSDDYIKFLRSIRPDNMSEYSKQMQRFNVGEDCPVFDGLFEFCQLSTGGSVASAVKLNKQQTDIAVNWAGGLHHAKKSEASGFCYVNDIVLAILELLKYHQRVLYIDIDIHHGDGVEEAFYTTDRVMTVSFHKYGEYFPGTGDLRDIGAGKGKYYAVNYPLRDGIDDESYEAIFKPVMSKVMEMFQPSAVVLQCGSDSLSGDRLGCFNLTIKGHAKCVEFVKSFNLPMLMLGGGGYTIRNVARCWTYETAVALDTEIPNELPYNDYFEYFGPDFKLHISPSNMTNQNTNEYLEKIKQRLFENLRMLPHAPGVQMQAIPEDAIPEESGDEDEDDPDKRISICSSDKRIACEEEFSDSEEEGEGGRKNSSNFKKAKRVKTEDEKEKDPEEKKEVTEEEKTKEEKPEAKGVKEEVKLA

With COc1ccc(/N=N/c2ccc(/C=C/C(=O)Nc3ccccc3N)cc2Cl)c(Cl)c1 the inhibition [1] was “inactive”, the inhibition [2] was “inactive” and the half-life at up to 50 µM [3] was 4.3 h.
For COc1ccc(/N=N/c2ccc(/C=C/C(=O)Nc3ccccc3N)cc2F)c(F)c1, the inhibition [1] was “inactive”, the IC50 [4] was 460 nM and the inhibition [2] was “inactive”. It also gave a half-life at up to 50 µM [3] of 9.9 h.
With COc1cc(Cl)c(/N=N/c2c(Cl)cc(C(=O)Nc3ccccc3N)cc2Cl)c(Cl)c1 the inhibition [5] was “inactive”, the inhibition [6] was “inactive” and the inhibition [7] was “inactive”. For the same molecule, the inhibition [8] was “inactive” and the half-life at up to 50 µM [3] was 8.3 h.
For COc1ccc(/N=N/c2ccc(/C=C/C(=O)Nc3cc(-c4cccs4)ccc3N)cc2)cc1, the Activity [9] was “inactive”, the Activity [10] was “Active” and the Activity [11, 24] was “Active”. The Activity [12] was “Active”, the Activity [13] was “inactive” and the Activity [14] was “Active”. The Activity [15] was “Active”, the Activity [16] was “inactive” and the Activity [17] was “inactive”. For the same molecule, the inhibition [18] was “inactive”, the inhibition [19] was “Active” and the Activity [20] was “Active”. The half-life at up to 50 µM [3] was 4.5 h.
For COc1cc(F)c(/N=N/c2c(F)cc(/C=C/C(=O)NO)cc2F)c(F)c1, the half-life at up to 50 µM [3] was 218 h.
For COc1cc(F)c(/N=N/c2c(F)cc(C(=O)Nc3ccccc3N)cc2F)c(F)c1, the half-life [21] was 113 h, the Activity [9] was “inactive” and the Activity [10] was “Active”. For the same molecule, the Activity [11] was “Active”, the Activity [12] was “Active” and the Activity [13] was “inactive”. For the same molecule, the Activity [14] was “Active”, the Activity [15] was “Active” and the Activity [16] was “inactive”. The inhibition [19] was “Active”, the Activity [20] was “Active” and the half-life at up to 50 µM [3] was 1010 h.
In the case of CN(C)c1cc(F)c(/N=N/c2c(F)cc(/C=C/C(=O)Nc3ccccc3N)cc2F)c(F)c1, the IC50 [22] is reported as 1200 nM, the inhibition [5] is reported as “inactive” and the half-life at up to 50 µM [3] is reported as 5.4 h.
Work on CN(C)c1cc(Cl)c(/N=N/c2c(Cl)cc(/C=C/C(=O)Nc3ccccc3N)cc2Cl)c(Cl)c1 yielded an IC50 [22] of 5000 nM and a half-life at up to 50 µM [3] of 0.135 h.
With COc1cc(Cl)c(/N=N/c2c(Cl)cc(/C=C/C(=O)Nc3ccccc3N)cc2Cl)c(Cl)c1 the inhibition [5] was “inactive” and the half-life at up to 50 µM [3] was 13.8 h.
With COc1ccc(/N=N/c2ccc(CCC(=O)Nc3ccccc3N)cc2)cc1 the Activity [1] was “inactive”, the inhibition [2] was “inactive” and the half-life at up to 50 µM [3] was 20.1 h.
For COc1cc(F)c(/N=N/c2c(F)cc(/C=C/C(=O)Nc3ccccc3N)cc2Cl)c(Cl)c1, the Activity [9] was “inactive”, the Activity [10] was “Active” and the Activity [11] was “Active”. For the same molecule, the Activity [12] was “Active”, the Activity [13] was “inactive” and the inhibition [2] was “inactive”. For the same molecule, the Activity [14] was “Active”, the Activity [15] was “Active” and the Activity [16] was “inactive”. For the same molecule, the inhibition [19] was “Active”, the Activity [20] was “Active” and the half-life at up to 50 µM [3] was 178 h.
For COc1ccc(/N=N/c2ccc(C(=O)Nc3ccccc3N)cc2)cc1, the inhibition [2] was “inactive” and the half-life at up to 50 µM [3] was 20.8 h.
CN(C)c1ccc(/N=N/c2ccc(C(=O)Nc3ccccc3N)cc2)cc1 gave a half-life at up to 50 µM [3] of 0.0717 h.
In the case of COc1cc(F)c(/N=N/c2c(F)cc(/C=C/C(=O)Nc3ccccc3N)cc2F)c(F)c1, the Activity [9] is reported as “inactive”, the Activity [10] is reported as “Active” and the Activity [11] is reported as “Active”. The Activity [12] was “Active”, the Activity [13] was “inactive” and the inhibition [2] was “inactive”. The Activity [14] was “Active”, the Activity [15] was “Active” and the Activity [16] was “inactive”. The inhibition [19] was “Active”, the Activity [20] was “Active” and the half-life at up to 50 µM [3] was 223 h.
In the case of COc1ccc(/N=N/c2ccc(/C=C/C(=O)Nc3ccccc3N)cc2)cc1, the half-life [21] is reported as 0.667 h, the Activity [9] is reported as “inactive” and the Activity [10] is reported as “Active”. The Activity [11, 24] was “Active”, the Activity [12] was “Active” and the Activity [13] was “inactive”. For the same molecule, the Activity [14] was “Active”, the Activity [15] was “Active” and the Activity [16] was “inactive”. For the same molecule, the Activity [17] was “inactive”, the inhibition [19] was “Active” and the Activity [20] was “Active”. The half-life at up to 50 µM [3] was 3.1 h.
For COc1ccc(/N=N/c2ccc(/C=C/C(=O)NO)cc2)cc1, the half-life [23] was 2.7 h and the half-life at up to 50 µM [3] was 2.7 h.
COc1ccc(/N=N/c2ccc(C(=O)NO)cc2)cc1 gave a half-life at up to 50 µM [3] of 18.7 h.
